Measured values from ChEMBL document CHEMBL1828538, “Synthesis and pharmacological evaluation of indole-based sigma receptor ligands” (Eur J Med Chem, 2011).

Tests used:
[1] = biological target: Sigma non-opioid intracellular receptor 1 (Rattus norvegicus, UniProt Q9R0C9); assay: Displacement of (-)-[3H]pentazocine from sigma 1 receptor in rat brain membrane after 120 mins; type: cell membranes
[2] = Displacement of [3H]di-o-tolylguanidine from sigma 2 receptor in rat brain membrane after 120 mins; type: cell membranes
In short: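 Rat whole-brain homogenate without cerebellum (400–500 μg) incubated with 3 nM [3H]DTG plus 300 nM (+)-pentazocine to mask sigma-1 sites. Filtration through PEI-soaked glass fiber, scintillation counting, run in duplicate. Ki by Cheng-Prusoff.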

[3] = organism: Rattus norvegicus; assay: Selectivity ratio of Ki for sigma 1 receptor in rat brain membrane to sigma 2 receptor in rat brain membrane; type: cell membranes
[4] = Binding affinity to sigma 2 receptor
In short: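 Rat whole-brain homogenate without cerebellum (400–500 μg) incubated with 3 nM [3H]DTG plus 300 nM (+)-pentazocine to mask sigma-1 sites. […] Filtration through PEI-soaked glass fiber, scintillation counting, run in duplicate. Ki by Cheng-Prusoff.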

Sigma non-opioid intracellular receptor 1, sequence (Q9R0C9 whole entry): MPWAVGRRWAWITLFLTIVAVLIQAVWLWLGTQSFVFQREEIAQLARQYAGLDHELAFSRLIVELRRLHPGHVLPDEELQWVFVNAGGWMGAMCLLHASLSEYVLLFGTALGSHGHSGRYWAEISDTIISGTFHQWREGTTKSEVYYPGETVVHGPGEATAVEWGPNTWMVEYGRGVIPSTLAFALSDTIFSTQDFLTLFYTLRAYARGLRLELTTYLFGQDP

Work on `COc1cc2c(cc1OC)CN(CCCCn1ccc3ccccc31)CC2` yielded a Ki [1] of 141 nM.

For `CC(=O)c1ccc2c(ccn2CCCCN2CCN(C3CCCCC3)CC2)c1`, the Ki [1] was 5.33 nM, the Ki [2] was 2.31 nM and the Ratio Ki [3] was 2.3.

In the case of `c1ccc2c(c1)c(-c1ccoc1)cn2CCCCN1CCN(C2CCCCC2)CC1`, the Ki [1] is reported as 34.5 nM, the Ki [2] is reported as 10.1 nM and the Ratio Ki [3] is reported as 3.4.

With `Fc1ccc(N2CCN(CCCCn3cc(-c4ccoc4)c4ccccc43)CC2)cc1` the Ki [1] was 279 nM, the Ki [2] was 157 nM and the Ratio Ki [3] was 1.8.

Compound `Fc1ccc(N2CCN(CCCCn3cc(-c4ccccc4)c4ccccc43)CC2)cc1` has a Ki [1] of 222 nM, a Ki [2] of 9.96 nM and a Ratio Ki [3] of 22.3.

`COc1cc2c(cc1OC)CN(CCCCn1ccc3cc(C(C)=O)ccc31)CC2` gave a Ki [1] of 14.6 nM, a Ki [2] of 1.42 nM and a Ratio Ki [3] of 10.2.

Work on `Fc1ccc(N2CCN(CCCCn3ccc4ccccc43)CC2)cc1` yielded a Ki [1] of 71.5 nM and a Ratio Ki [3] of 5.4.

For `CC(=O)c1ccc2c(ccn2CCCCN2CCN(c3ccc(F)cc3)CC2)c1`, the Ki [1] was 2.13 nM, the Ki [2] was 3.3 nM and the Ratio Ki [3] was 0.6.

With `COc1cc2c(cc1OC)CN(CCCCn1cc(-c3ccccc3)c3ccccc31)CC2` the Ki [1] was 714 nM, the Ki [2] was 46.3 nM and the Ratio Ki [3] was 15.4.

`Fc1ccc(-c2cn(CCCCN3CCN(C4CCCCC4)CC3)c3ccccc23)cc1` showed a Ratio Ki [3] of 4.

For `COc1cc2c(cc1OC)CN(CCCCNC(=O)c1cc(Br)cc(OC)c1OC)CC2`, the Ki [4] was 8.2 nM.

Work on `COc1cc2c(cc1OC)CN(CCCCn1cc(-c3ccoc3)c3ccccc31)CC2` yielded a Ki [1] of 614 nM, a Ki [2] of 12 nM and a Ratio Ki [3] of 51.1.

Work on `c1ccc(-c2cn(CCCCN3CCN(C4CCCCC4)CC3)c3ccccc23)cc1` yielded a Ki [1] of 92.4 nM, a Ki [2] of 12.3 nM and a Ratio Ki [3] of 7.5.
